Laboratory results published in PMC8903082 (Journal of medicinal chemistry, 2020).

What was measured:
red blood cells of mice = test: Hemolytic assay; assay type: cell-based; details: 37 °C, 1 h, testing range up to 250 μg/mL
MRSA [1] = test: Drug resistance study; assay type: cell-based, Staphylococcus aureus; details: 13 passages
MRSA [2] = test: TEM study, MRSA; assay type: cell-based, Staphylococcus aureus; details: 6 μg/mL, 2 h
Procedure, shortened: (§1)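 Cells were prepared at 10^6 CFU/mL as for MIC testing and treated with the test compound for 2 h at 37 °C; untreated controls ran alongside. Cells were pelleted, washed three times in PBS and resuspended in deionised water. They were dropped on grids, blotted, dried 30 s at 50 °C under vacuum, and imaged by TEM at 60 kV.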

E. coli [3] = test: Fluorescence microscopy; assay type: cell-based, Escherichia coli; details: 2 × MIC, 2 h
E. coli [4] = test: Time-kill study, E. coli; assay type: cell-based, Escherichia coli; details: concentrations of 24 and 48 μg/mL
Procedure, shortened: (§2)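 Overnight TSB cultures (37 °C, shaking) were subcultured 6 h to mid-log phase. Suspensions at 10^6 CFU/mL were exposed to the test compound at 37 °C for 10, 30, 60 and 120 min (E. coli 12, 24, 48 μg/mL; MRSA 6, 12, 24, 48 μg/mL). Untreated bacteria served as controls. Samples were diluted (MRSA 10^2-fold, E. coli 10^4-fold) and plated on TSB agar for 20 h at 37 °C. Colonies were counted against time. Three repeats.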

MRSA [5] = assay type: cell-based, Staphylococcus aureus; details: not told
[6] = test system: E. coli biofilm formation; test: Biofilm prevention study; assay type: cell-based; details: Escherichia coli, 48 h, read-out: Inhibition of E. coli biofilm formation
E. coli [7] = test: Membrane depolarization study, DiSC3; assay type: cell-based, Escherichia coli; details: 0.5 ×, 1 ×, 2 × and 4 × MIC
E. coli [8] = test: Inner membrane permeabilization; assay type: cell-based, Escherichia coli; details: 2-fold MIC
Procedure, shortened: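 Mid-log E. coli was pelleted at 1000g, washed three times and resuspended to 10^6 CFU/mL in 5 mM HEPES/5 mM glucose (1:1). It was mixed with PI from a 10 μM solution. Fluorescence (ex 535, em 617 nm) was read every 2 min for about 8 min. The test compound was then added and reading continued for 12 min. The negative control received water. Three repeats.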

MRSA [9] = test: Fluorescence microscopy; assay type: cell-based, Staphylococcus aureus; details: 2 × MIC, 2 h
E. coli [10] = test: TEM study, E. coli; assay type: cell-based, Escherichia coli; details: 12 μg/mL, 2 h
Procedure, shortened: as §1

MRSA [11] = test: Time-kill study, MRSA; assay type: cell-based, Staphylococcus aureus; details: concentrations of 24 and 48 μg/mL
Procedure, shortened: as §2

SMILES: NCCCC(=O)N[C@@H](Cc1ccccc1)CN1CC(=O)N(c2ccc(N3CN(C[C@H](Cc4ccccc4)NC(=O)CCCN)CC3=O)cc2)C1 [Compound 9, N,N'-((2S,2'S)-(1,4-Phenylenebis(4-oxoimidazolidine-3,1-diyl))-bis(3-phenylpropane-1,2-diyl))bis(4-aminobutanamide)]
- Hemolysis (HC50) (red blood cells of mice): >250 µg/mL

SMILES: NCCCC[C@@H](CN1CC(=O)N(c2ccc(N3CN(C[C@H](CCCCN)NC(=O)CC45C[C@H]6C[C@@H](C4)C[C@@H](C5)C6)CC3=O)cc2)C1)NC(=O)CC12C[C@H]3C[C@@H](C1)C[C@@H](C2)C3 [Compound 7, N,N'-((2S,2'S)-(1,4-Phenylenebis(4-oxoimidazolidine-3,1-diyl))-bis(6-aminohexane-1,2-diyl))bis(2-((3S,5S,7S)-adamantan-1-yl)-acetamide)]
- Hemolysis (HC50) (red blood cells of mice): >250 µg/mL

SMILES: CCCCCC(=O)N[C@@H](CCCCN)CN1CC(=O)N(c2ccc(N3CN(C[C@H](CCCCN)NC(=O)CCCCC)CC3=O)cc2)C1 [Compound 1, N,N'-((2S,2'S)-(1,4-Phenylenebis(4-oxoimidazolidine-3,1-diyl))-bis(6-aminohexane-1,2-diyl))dihexan amide]
- Hemolysis (HC50) (red blood cells of mice): >250 µg/mL

SMILES: CCn1cc(C(=O)O)c(=O)c2cc(F)c(N3CCNCC3)cc21 [norfloxacin, reference compound]
- Fold increase in MIC toward MRSA (MRSA [1]): more than 22 fold

SMILES: CCCCCCCCCCCCCCCC(=O)N[C@@H](CCCCN)CN1CC(=O)N(c2ccc(N3CN(C[C@H](CCCCN)NC(=O)CCCCCCCCCCCCCCC)CC3=O)cc2)C1 [Compound 6, N,N'-((2S,2'S)-(1,4-Phenylenebis(4-oxoimidazolidine-3,1-diyl))-bis(6-aminohexane-1,2-diyl))dipalmitamide]
- Hemolysis (HC50) (red blood cells of mice): >250 µg/mL

SMILES: NCCCC[C@@H](CN1CC(=O)N(c2ccc(N3CN(C[C@H](CCCCN)NC(=O)Cc4ccc5ccccc5c4)CC3=O)cc2)C1)NC(=O)Cc1ccc2ccccc2c1 [Compound 8, N,N'-((2S,2'S)-(1,4-Phenylenebis(4-oxoimidazolidine-3,1-diyl))-bis(6-aminohexane-1,2-diyl))bis(2-(naphthalen-2-yl)acetamide)]
- Hemolysis (HC50) (red blood cells of mice): >250 µg/mL

SMILES: CCCCCCCCCC(=O)N[C@@H](CCCCN)CN1CC(=O)N(c2ccc(N3CN(C[C@H](CCCCN)NC(=O)CCCCCCCCC)CC3=O)cc2)C1 [Compound 3, N,N'-((2S,2'S)-(1,4-Phenylenebis(4-oxoimidazolidine-3,1-diyl))-bis(6-aminohexane-1,2-diyl))bis(decanamide)]
- Cell membrane morphology of MRSA (TEM) (MRSA [2]): their membrane was all dispersed
- DAPI/PI staining of E. coli (membrane integrity) (E. coli [3]): blue and red fluorescence were all observed
- Time required for eradicating E. coli (E. coli [4]): 30 min
- Inner membrane permeabilization of MRSA (PI fluorescence) (MRSA [5]): permeabilized fast
- inhibition at 3 µg/mL [6]: > 55%
- Hemolysis (HC50) (red blood cells of mice): >250 µg/mL
- Fold increase in MIC toward MRSA (MRSA [1]): remained almost unchanged
- Membrane depolarization, DiSC3(5) fluorescence intensity (E. coli [7]): increase in a concentration-dependent manner
- Inner membrane permeabilization of E. coli (PI fluorescence) (E. coli [8]): permeabilized fast
- DAPI/PI staining of MRSA (membrane integrity) (MRSA [9]): blue and red fluorescence were all observed
- Cell membrane morphology of E. coli (TEM) (E. coli [10]): their membrane was all dispersed
- Time to thoroughly eliminate MRSA (MRSA [11]): ≤ 60 min

SMILES: CCCCCCCCCCCCCC(=O)N[C@@H](CCCCN)CN1CC(=O)N(c2ccc(N3CN(C[C@H](CCCCN)NC(=O)CCCCCCCCCCCCC)CC3=O)cc2)C1 [Compound 5, N,N'-((2S,2'S)-(1,4-Phenylenebis(4-oxoimidazolidine-3,1-diyl))-bis(6-aminohexane-1,2-diyl))ditetradecanamide]
- Hemolysis (HC50) (red blood cells of mice): >250 µg/mL

SMILES: CCCCCCCCCC(=O)N[C@@H](CCCCN)CNCC(=O)Nc1ccc(NC(=O)CNC[C@H](CCCCN)NC(=O)CCCCCCCCC)cc1 [Compound 11, N,N'-((2S,2'S)-(((1,4-Phenylenebis(azanediyl))bis(2-oxoethane-2,1-diyl))bis(azanediyl))bis(6-aminohexane-1,2-diyl))bis-(decanamide)]
- Hemolysis (HC50) (red blood cells of mice): >250 µg/mL

SMILES: CCCCCCCCCCCC(=O)N[C@@H](CCCCN)CN1CC(=O)N(c2ccc(N3CN(C[C@H](CCCCN)NC(=O)CCCCCCCCCCC)CC3=O)cc2)C1 [Compound 4, N,N'-((2S,2'S)-(1,4-Phenylenebis(4-oxoimidazolidine-3,1-diyl))-bis(6-aminohexane-1,2-diyl))didodecanamide]
- Hemolysis (HC50) (red blood cells of mice): >250 µg/mL

SMILES: CCCCCCCC(=O)N[C@@H](CCCCN)CN1CC(=O)N(c2ccc(N3CN(C[C@H](CCCCN)NC(=O)CCCCCCC)CC3=O)cc2)C1 [Compound 2, N,N'-((2S,2'S)-(1,4-Phenylenebis(4-oxoimidazolidine-3,1-diyl))-bis(6-aminohexane-1,2-diyl))dioctan amide]
- Hemolysis (HC50) (red blood cells of mice): >250 µg/mL

SMILES: CCCCCCCCCC(=O)N[C@@H](Cc1ccccc1)CN1CC(=O)N(c2ccc(N3CN(C[C@H](Cc4ccccc4)NC(=O)CCCCCCCCC)CC3=O)cc2)C1 [Compound 10, N,N'-((2S,2'S)-(1,4-Phenylenebis(4-oxoimidazolidine-3,1-diyl))-bis(3-phenylpropane-1,2-diyl))bis(decanamide)]
- Hemolysis (HC50) (red blood cells of mice): >250 µg/mL
